Experimental data reported in ChEMBL document CHEMBL1121899, “Biological activities of photoaffinity labeling analogues of kinins and their irreversible effects on kinin receptors” (1981).
Where a SMILES comes first, the peptide text is derived from it.

Columns and labels:
Format in all cases: functional
[1] = species: Oryctolagus cuniculus; assay: The compound was tested in vitro on rabbit aorta for residual response in presence of ultraviolet light
Outline: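 Aorta strips in cycloheximide were challenged twice with [des-Arg⁹]BK and checked with 3 µM noradrenaline and 0.2 µM [Sar¹]angiotensin II. They were then incubated with 100 µM (4'-amino)Phe plus the photolabel and irradiated 10 min around 365 nm (18 mW/cm²). This was done once or twice. Residual [des-Arg⁹]BK response at 60 min was expressed as percent of reference tissues.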

[2] = biological target: T1, B1 bradykinin receptor (Homo sapiens) (UniProt P46663); assay: Intrinsic activity was determined; conditions: Oryctolagus cuniculus
T1 sequence (whole entry): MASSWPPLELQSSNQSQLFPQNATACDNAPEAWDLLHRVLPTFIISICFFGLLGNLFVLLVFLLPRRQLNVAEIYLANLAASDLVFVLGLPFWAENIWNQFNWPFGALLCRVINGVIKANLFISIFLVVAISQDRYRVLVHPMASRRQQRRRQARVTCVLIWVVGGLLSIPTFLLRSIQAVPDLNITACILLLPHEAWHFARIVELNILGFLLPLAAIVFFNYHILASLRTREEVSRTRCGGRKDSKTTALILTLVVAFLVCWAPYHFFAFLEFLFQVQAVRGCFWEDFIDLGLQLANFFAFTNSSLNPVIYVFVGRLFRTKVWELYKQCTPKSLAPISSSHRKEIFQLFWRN

[3] = species: Oryctolagus cuniculus; assay: In vitro 50 % Maximal response in rabbit aorta expressing B1 receptor; conditions: read-out: ED50 (the source's name)
[4] = species: Oryctolagus cuniculus; assay: Competitive protection towards rabbit aorta in the presence of light
Outline: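 Rabbit aorta strips (B1), with cycloheximide 10 µg/mL present after 3 h equilibration. Tissue pretreated with 50 µM [Leu⁸,des-Arg⁹]BK before the photolabel, scavenger (4'-amino)Phe 100 µM, and 10 min irradiation around 365 nm (18 mW/cm²). Residual [des-Arg⁹]BK response read 60 min after treatment, relative to reference tissues.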

[5] = biological target: T2, B2 bradykinin receptor (Homo sapiens) (UniProt P30411); assay: Percent agonistic activity in rabbit jugular vein expressing B2 receptor relative to bradykinin; conditions: Oryctolagus cuniculus
T2 sequence (whole entry): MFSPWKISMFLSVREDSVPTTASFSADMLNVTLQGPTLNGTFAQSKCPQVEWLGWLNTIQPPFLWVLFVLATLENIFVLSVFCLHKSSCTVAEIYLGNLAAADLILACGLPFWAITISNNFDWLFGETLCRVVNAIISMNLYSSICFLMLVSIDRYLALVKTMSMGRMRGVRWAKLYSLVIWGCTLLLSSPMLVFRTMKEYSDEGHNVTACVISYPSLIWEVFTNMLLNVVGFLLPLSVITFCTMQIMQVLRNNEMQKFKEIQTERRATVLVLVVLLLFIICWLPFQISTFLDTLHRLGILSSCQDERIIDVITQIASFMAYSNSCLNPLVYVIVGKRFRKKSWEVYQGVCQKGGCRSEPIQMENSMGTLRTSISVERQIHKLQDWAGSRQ
Outline: (§1)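 Isolated rabbit jugular vein strips were equilibrated about 2 h with protease inhibitor SQ 14225 (100 ng/mL) under incandescent light, with no UV. pD₂ was taken as −log of the half-maximal concentration. Relative affinity is given as percent of BK. Specificity was checked by desensitization with BK or an analogue. Antagonists were given as pA₂ from the ID₅₀ that reduces a double agonist dose to a single-dose response.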

[6] = biological target: T2, B2 bradykinin receptor (Homo sapiens); assay: In vitro 50 % Maximal response in jugular vein expressing B2 receptor; conditions: Oryctolagus cuniculus; outline: as §1

Compound	Alpha E [2]	Relative affinity [5]	other results
NC(N)=NCCC[C@H](N)C(=O)N1CCC[C@H]1C(=O)N1CCC[C@H]1C(=O)NCC(=O)N[C@@H](Cc1ccccc1)C(=O)N[C@@H](CO)C(=O)N1CCC[C@H]1C(=O)N[C@@H](Cc1ccccc1)C(=O)O	1	–	Response [1]: 85%; EC50 [3]: 68 nM
NC(N)=NCCC[C@H](N)C(=O)N1CCC[C@H]1C(=O)N1CCC[C@H]1C(=O)NCC(=O)N[C@@H](Cc1ccc(N)cc1)C(=O)N[C@@H](CO)C(=O)N1CCC[C@H]1C(=O)N[C@@H](Cc1ccccc1)C(=O)O	1	–	EC50 [3]: 5460 nM
NC(N)=NCCC[C@H](N)C(=O)N1CCC[C@H]1C(=O)N1CCC[C@H]1C(=O)NCC(=O)N[C@@H](Cc1ccccc1)C(=O)N[C@@H](CO)C(=O)N1CCC[C@H]1C(=O)N[C@@H](Cc1ccc(N)cc1)C(=O)O	1	–	EC50 [3]: 4650 nM
N#[N+]c1ccc(C[C@H](NC(=O)CNC(=O)[C@@H]2CCCN2C(=O)[C@@H]2CCCN2C(=O)[C@@H](N)CCCN=C(N)N)C(=O)N[C@@H](CO)C(=O)N2CCC[C@H]2C(=O)N[C@@H](Cc2ccccc2)C(=O)O)cc1	1	–	EC50 [3]: 3750 nM
[N-]=[N+]=Nc1ccc(C[C@H](NC(=O)CNC(=O)[C@@H]2CCCN2C(=O)[C@@H]2CCCN2C(=O)[C@@H](N)CCCN=C(N)N)C(=O)N[C@@H](CO)C(=O)N2CCC[C@H]2C(=O)N[C@@H](Cc2ccccc2)C(=O)O)cc1	1	–	Response [1]: 90%; EC50 [3]: 461 nM
NC(N)=NCCC[C@H](N)C(=O)N1CCC[C@H]1C(=O)N1CCC[C@H]1C(=O)NCC(=O)N[C@@H](Cc1ccc([N+](=O)[O-])cc1)C(=O)N[C@@H](CO)C(=O)N1CCC[C@H]1C(=O)N[C@@H](Cc1ccccc1)C(=O)O	1	–	Response [1]: 92%; EC50 [3]: 437 nM
NC(N)=NCCC[C@H](N)C(=O)N1CCC[C@H]1C(=O)N1CCC[C@H]1C(=O)NCC(=O)N[C@@H](Cc1ccccc1)C(=O)N[C@@H](CO)C(=O)N1CCC[C@H]1C(=O)N[C@@H](Cc1ccc([N+](=O)[O-])cc1)C(=O)O	–	–	Competitive protection [4]: 75; Response [1]: 76%; EC50 [3]: > 100000 nM
CC(C)C[C@H](NC(=O)[C@@H]1CCCN1C(=O)[C@H](CO)NC(=O)[C@H](Cc1ccccc1)NC(=O)CNC(=O)[C@@H]1CCCN1C(=O)[C@@H]1CCCN1C(=O)[C@@H](N)CCCN=C(N)N)C(=O)O	0	–	–
COc1ccc(C[C@H](NC(=O)[C@@H]2CCCN2C(=O)[C@H](CO)NC(=O)[C@H](Cc2ccccc2)NC(=O)CNC(=O)[C@@H]2CCCN2C(=O)[C@@H]2CCCN2C(=O)[C@@H](N)CCCN=C(N)N)C(=O)O)cc1 (H-RPPGFSPY(Me)-OH)	1	–	–
COc1ccc(C[C@H](NC(=O)[C@@H]2CCCN2C(=O)[C@H](CO)NC(=O)[C@H](Cc2ccccc2)NC(=O)CNC(=O)[C@@H]2CCCN2C(=O)[C@@H]2CCCN2C(=O)[C@@H](N)CCCN=C(N)N)C(=O)N[C@@H](CCCN=C(N)N)C(=O)O)cc1 (H-RPPGFSPY(Me)R-OH)	1	65%	–
COc1ccc(C[C@H](NC(=O)CNC(=O)[C@@H]2CCCN2C(=O)[C@@H]2CCCN2C(=O)[C@@H](N)CCCN=C(N)N)C(=O)N[C@@H](CO)C(=O)N2CCC[C@H]2C(=O)N[C@@H](Cc2ccccc2)C(=O)O)cc1 (H-RPPGY(Me)SPF-OH)	1	–	–
COc1ccc(C[C@H](NC(=O)CNC(=O)[C@@H]2CCCN2C(=O)[C@@H]2CCCN2C(=O)[C@@H](N)CCCN=C(N)N)C(=O)N[C@@H](CO)C(=O)N2CCC[C@H]2C(=O)N[C@@H](Cc2ccccc2)C(=O)N[C@@H](CCCN=C(N)N)C(=O)O)cc1 (H-RPPGY(Me)SPFR-OH)	1	14%	–
NC(N)=NCCC[C@H](NC(=O)[C@H](CC1CCCCC1)NC(=O)[C@@H]1CCCN1C(=O)[C@H](CO)NC(=O)[C@H](Cc1ccccc1)NC(=O)CNC(=O)[C@@H]1CCCN1C(=O)[C@@H]1CCCN1C(=O)[C@@H](N)CCCN=C(N)N)C(=O)O (HELM PEPTIDE1{R.P.P.G.F.S.P.[Cha].R}$$$$V2.0)	1	23%	–
NC(N)=NCCC[C@H](N)C(=O)N1CCC[C@H]1C(=O)N1CCC[C@H]1C(=O)NCC(=O)N[C@@H](Cc1ccccc1)C(=O)N[C@@H](CO)C(=O)N1CCC[C@H]1C(=O)N[C@@H](CC1CCCCC1)C(=O)O (HELM PEPTIDE1{R.P.P.G.F.S.P.[Cha]}$$$$V2.0)	0	–	–
NC(N)=NCCC[C@H](NC(=O)[C@H](Cc1cc(I)c(N)c(I)c1)NC(=O)[C@@H]1CCCN1C(=O)[C@H](CO)NC(=O)[C@H](Cc1ccccc1)NC(=O)CNC(=O)[C@@H]1CCCN1C(=O)[C@@H]1CCCN1C(=O)[C@@H](N)CCCN=C(N)N)C(=O)O (HELM PEPTIDE1{R.P.P.G.F.S.P.[Nc1c(I)cc(C[C@H](N[*:1])C(=O)[*:2])cc1I].R}$$$$V2.0)	–	< 0.01%	ED50 [6]: > 100000 nM
NC(N)=NCCC[C@H](NC(=O)[C@H](Cc1ccc(N)cc1)NC(=O)[C@@H]1CCCN1C(=O)[C@H](CO)NC(=O)[C@H](Cc1ccccc1)NC(=O)CNC(=O)[C@@H]1CCCN1C(=O)[C@@H]1CCCN1C(=O)[C@@H](N)CCCN=C(N)N)C(=O)O (HELM PEPTIDE1{R.P.P.G.F.S.P.[Nc1ccc(C[C@H](N[*:1])C(=O)[*:2])cc1].R}$$$$V2.0)	1	9%	ED50 [6]: 19.5 nM
NC(N)=NCCC[C@H](NC(=O)[C@H](Cc1ccccc1)NC(=O)[C@@H]1CCCN1C(=O)[C@H](CO)NC(=O)[C@H](CC1CCCCC1)NC(=O)CNC(=O)[C@@H]1CCCN1C(=O)[C@@H]1CCCN1C(=O)[C@@H](N)CCCN=C(N)N)C(=O)O (HELM PEPTIDE1{R.P.P.G.[Cha].S.P.F.R}$$$$V2.0)	1	23%	–

Compound	Alpha E [2]	Relative affinity [5]	other results
NC(N)=NCCC[C@H](N)C(=O)N1CCC[C@H]1C(=O)N1CCC[C@H]1C(=O)NCC(=O)N[C@@H](CC1CCCCC1)C(=O)N[C@@H](CO)C(=O)N1CCC[C@H]1C(=O)N[C@@H](Cc1ccccc1)C(=O)O (HELM PEPTIDE1{R.P.P.G.[Cha].S.P.F}$$$$V2.0)	1	–	–
N=C(N)NCCC[C@H](NC(=O)[C@H](Cc1ccccc1)NC(=O)[C@@H]1CCCN1C(=O)[C@H](CO)NC(=O)[C@H](Cc1cc(I)c(N)c(I)c1)NC(=O)CNC(=O)[C@@H]1CCCN1C(=O)[C@@H]1CCCN1C(=O)[C@@H](N)CCCNC(=N)N)C(=O)O (HELM PEPTIDE1{R.P.P.G.[Nc1c(I)cc(C[C@H](N[*:1])C(=O)[*:2])cc1I].S.P.F.R}$$$$V2.0)	–	< 0.01%	ED50 [6]: > 100000 nM
NC(N)=NCCC[C@H](NC(=O)[C@H](Cc1ccccc1)NC(=O)[C@@H]1CCCN1C(=O)[C@H](CO)NC(=O)[C@H](Cc1ccc(N)cc1)NC(=O)CNC(=O)[C@@H]1CCCN1C(=O)[C@@H]1CCCN1C(=O)[C@@H](N)CCCN=C(N)N)C(=O)O (HELM PEPTIDE1{R.P.P.G.[Nc1ccc(C[C@H](N[*:1])C(=O)[*:2])cc1].S.P.F.R}$$$$V2.0)	1	3%	ED50 [6]: 57 nM
[N-]=[N+]=Nc1ccc(/N=N/c2cc(C[C@H](NC(=O)CNC(=O)[C@@H]3CCCN3C(=O)[C@@H]3CCCN3C(=O)[C@@H](N)CCCN=C(N)N)C(=O)N[C@@H](CO)C(=O)N3CCC[C@H]3C(=O)N[C@@H](Cc3ccccc3)C(=O)O)ccc2O)cc1 (HELM PEPTIDE1{R.P.P.G.[[N-]=[N+]=Nc1ccc(/N=N/c2cc(C[C@H](N[*:1])C(=O)[*:2])ccc2O)cc1].S.P.F}$$$$V2.0)	1	–	Response [1]: 69%; EC50 [3]: 1280 nM
H-RPPGASPF-OH	1	–	–
H-RPPGASPFR-OH	1	0.1%	–
H-RPPGDSPFR-OH	–	0.08%	–
H-RPPGFSPA-OH	0	–	–
H-RPPGFSPAR-OH	1	0.01%	–
H-RPPGFSPDR-OH	–	0.04%	–
H-RPPGFSPLR-OH	1	0.1%	–
H-RPPGFSPY-OH	1	–	–
H-RPPGFSPYR-OH	1	3.5%	–
H-RPPGLSPF-OH	1	–	–
H-RPPGLSPFR-OH	1	8%	–
H-RPPGYSPF-OH	1	–	EC50 [3]: 869 nM
H-RPPGYSPFR-OH	1	0.3%	–
